Experiments:
GBM8401 glioma cells [1] = assay: Wound healing migration assay, GBM8401; type: cell-based, human; conditions: GBM8401, 16 h wound healing, dosage under IC50
Summary of the method: (§1)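 Cells plated at 1×10^5 per well in 12-well plates at 37°C, 5% CO2. At 90% confluence the medium was removed and the monolayer scratched with a 200 μL pipette tip, then washed three times. Wound imaged at 0 and 16 h, and migration calculated from the change in wound area, with 0 h DMSO-control area set to 100%.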

GBM8401 glioma cells [2] = assay: Colony formation assay, GBM8401; type: cell-based, human; conditions: GBM8401, cultured 2 weeks
Summary of the method: (§2)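 Cells seeded at 3000 per well in 6-well plates and grown 2 weeks, with test compound added on day 3. Colonies fixed in methanol and stained with 0.5% crystal violet. Image analysis counted colonies larger than 0.1 mm in diameter. Mean ± s.d., n = 3.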

[3] = system: SVG p12 normal brain cell line; assay: MTS cell viability assay, SVG p12; type: cell-based, human
LN229 glioma cells [4] = assay: Cell cycle analysis; type: cell-based, human; conditions: LN229, 48 h, low-dose
Summary of the method: (§3)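 Treated 48 h, then fixed in 70% ethanol at 4°C and held overnight at −20°C. Washed twice in cold PBS containing 1% FBS, then stained with PI solution containing Tween 20 and RNase A for 30 min at 37°C in the dark. DNA content read by flow cytometry. Mean ± s.d., n = 3, against control by t test or one-way ANOVA.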

[5] = system: NHA (normal human astrocyte); assay: MTS cell viability assay, NHA; type: cell-based
GBM8401 glioma cells [6] = assay: MTS cell viability assay, GBM8401; type: cell-based, human
Summary of the method: (§4)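 Cells in DMEM with 10% FBS and penicillin/streptomycin at 37°C under 5% CO2, seeded in 96-well plates (LN229 3000, GBM8401 2000 cells per well). Exposed to test compound for 24 h, then incubated 2 h with MTS reagent added to the medium. Absorbance read at 490 nm, and IC50 determined from the viability data.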

LN229 glioma cells [7] = assay: Wound healing migration assay, LN229; type: cell-based, human; conditions: LN229, 16 h wound healing, dosage under IC50
Summary of the method: as §1

GBM8401 glioma cells [8] = assay: BrdU proliferation assay, GBM8401; type: cell-based, human; conditions: GBM8401, 48 h; for effect on cell proliferation: single dose
GBM8401 glioma cells [9] = assay: Cell cycle analysis; type: cell-based, human; conditions: GBM8401, 48 h, low-dose
Summary of the method: as §3

LN229 glioma cells [10] = assay: BrdU proliferation assay, LN229; type: cell-based, human; conditions: for effect on cell proliferation: LN229, 48 h, single dose
LN229 glioma cells [11] = assay: Colony formation assay, LN229; type: cell-based, human; conditions: LN229, cultured 2 weeks
Summary of the method: as §2

LN229 glioma cells [12] = assay: MTS cell viability assay, LN229; type: cell-based, human
Summary of the method: as §4

[13] = SVG p12, MTS assay, 24 h treatment
[14] = Homo sapiens, Glioma cell, 24 h

Molecule | effect on migration (GBM8401 glioma cells [1]) | effect on colony formation (GBM8401 glioma cells [2]) | IC50 [3, 13] | IC50 ([5]; NHA, MTS assay, 24 h treatment) | IC50 (GBM8401 glioma cells [6]; [14]) | effect on migration (LN229 glioma cells [7]) | effect on cell proliferation (GBM8401 glioma cells [8]) | effect on cell proliferation (LN229 glioma cells [10]) | effect on colony formation (LN229 glioma cells [11]) | IC50 (LN229 glioma cells [12]; Homo sapiens, LN-229, 24 h) | also measured
O=C(/C=C/c1ccc(O)cc1)CC(=O)/C=C/c1ccc(O)cc1 [Bisdemethoxycurcumin] | had no effect on the migration | dose dependently increased colony formation | 29.2 µM | 31.9 µM | 32.4 µM | had no effect on the migration | significantly increased the cell proliferation | significantly increased the cell proliferation | dose dependently increased colony formation | 26.8 µM | IC50 ([3]; Homo sapiens, SVGp12, 24 h, SVG p12, MTS assay, 24 h treatment): 30 µM; effect on S phase (LN229 glioma cells [4]): increased S phase not significantly; effect on cell viability (GBM8401 glioma cells [6]; GBM8401, low-dose): slightly increased cell viability; dose effect on cell proliferation (BrdU M1) (GBM8401 glioma cells [8]): dose-dependently increased M1; effect on S phase (GBM8401 glioma cells [9]): increased S phase not significantly; dose effect on cell proliferation (BrdU M1) (LN229 glioma cells [10]; LN229 (printed LN299), 48 h): dose-dependently increased M1; effect on cell viability (LN229 glioma cells [12]; LN229, low-dose): slightly increased cell viability
COc1cc(/C=C/C(=O)CC(=O)/C=C/c2ccc(O)c(OC)c2)ccc1O [Curcumin] | dose-dependently inhibited the migration | inhibited colony formation |  |  | 6.31 µM | dose-dependently inhibited the migration | suppressed cell proliferation | suppressed cell proliferation | inhibited colony formation | 5.85 µM | IC50 ([3]; Homo sapiens, SVGp12, 24 h): 4.19 µM; IC50 ([5]; Homo sapiens, Astrocyte, 24 h): 22.2 µM
Demethoxycurcumin | had no effect on the migration | not in GBM8401 cells | 30 µM | 11.3 µM |  | had no effect on the migration | reduce | promoted cell proliferation | suppressed colony formation in LN229 cells only in high-dose manner |  | IC50 (GBM8401 glioma cells [6]; GBM8401, MTS assay, 24 h treatment): 17.7 µM; IC50 (LN229 glioma cells [12]; LN229, MTS assay, 24 h treatment): 24.5 µM

Source: paper PMC8349541 (OncoTargets and therapy, 2021)
